We go through three compounds from ChEMBL document CHEMBL4118021, “Studies of TAK1-centered polypharmacology with novel covalent TAK1 inhibitors” (Bioorg Med Chem, 2017).

In assay [1] the target is eIF-2-alpha kinase GCN2 (Homo sapiens) (UniProt Q9P2K8). Put plainly: Inhibition of GCN2 domain2 in human SKCO1 cells at 1 uM after 4 hrs using biotin labeled DLKPVNIFLDSDDHVK probe by mass-spectrometric analysis relative to control. It is filed as cell-based.
Assay [2] has as its target T1, Inhibitor of nuclear factor kappa-B kinase subunit beta (Homo sapiens) (UniProt O14920).
T1 sequence (whole entry): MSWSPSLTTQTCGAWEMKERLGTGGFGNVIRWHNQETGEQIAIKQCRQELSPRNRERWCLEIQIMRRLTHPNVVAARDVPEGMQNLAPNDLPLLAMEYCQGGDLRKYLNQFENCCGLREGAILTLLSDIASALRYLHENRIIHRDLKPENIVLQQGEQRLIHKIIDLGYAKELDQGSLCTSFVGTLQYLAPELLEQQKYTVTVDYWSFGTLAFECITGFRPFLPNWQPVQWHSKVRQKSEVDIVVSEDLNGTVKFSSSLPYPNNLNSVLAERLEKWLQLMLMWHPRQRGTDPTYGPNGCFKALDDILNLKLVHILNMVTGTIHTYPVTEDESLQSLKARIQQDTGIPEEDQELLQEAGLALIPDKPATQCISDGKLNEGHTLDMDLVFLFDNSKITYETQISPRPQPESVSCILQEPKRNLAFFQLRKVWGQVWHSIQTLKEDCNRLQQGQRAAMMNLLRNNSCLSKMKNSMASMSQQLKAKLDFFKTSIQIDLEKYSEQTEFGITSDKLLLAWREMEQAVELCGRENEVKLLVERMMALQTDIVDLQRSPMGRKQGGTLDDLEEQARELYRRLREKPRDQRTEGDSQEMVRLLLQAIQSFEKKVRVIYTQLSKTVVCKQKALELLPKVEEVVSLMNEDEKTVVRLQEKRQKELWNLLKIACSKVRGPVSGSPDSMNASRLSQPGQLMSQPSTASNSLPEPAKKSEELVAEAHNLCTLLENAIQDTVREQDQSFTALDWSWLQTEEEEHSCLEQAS
Put plainly: Inhibition of IKKb in human SKCO1 cells at 1 uM after 4 hrs using biotin labeled DLKPENIVLQQGEQR probe by mass-spectrometric analysis relative to control. In kind it is cell-based.

For assay [3], the target named is Dual specificity mitogen-activated protein kinase kinase 1 (Homo sapiens) (UniProt Q02750). Put plainly: Inhibition of MAP2K1 in human SKCO1 cells at 1 uM after 4 hrs using biotin labeled KLIHLEIKPAIR probe by mass-spectrometric analysis relative to control. It is filed as cell-based. Conditions: pooled result: one value given for 2 cell lines, strains, targets or settings.

Assay [4] concerns the target T2, Dual specificity mitogen-activated protein kinase kinase 7 (Homo sapiens) (UniProt O14733).
T2 sequence (whole entry): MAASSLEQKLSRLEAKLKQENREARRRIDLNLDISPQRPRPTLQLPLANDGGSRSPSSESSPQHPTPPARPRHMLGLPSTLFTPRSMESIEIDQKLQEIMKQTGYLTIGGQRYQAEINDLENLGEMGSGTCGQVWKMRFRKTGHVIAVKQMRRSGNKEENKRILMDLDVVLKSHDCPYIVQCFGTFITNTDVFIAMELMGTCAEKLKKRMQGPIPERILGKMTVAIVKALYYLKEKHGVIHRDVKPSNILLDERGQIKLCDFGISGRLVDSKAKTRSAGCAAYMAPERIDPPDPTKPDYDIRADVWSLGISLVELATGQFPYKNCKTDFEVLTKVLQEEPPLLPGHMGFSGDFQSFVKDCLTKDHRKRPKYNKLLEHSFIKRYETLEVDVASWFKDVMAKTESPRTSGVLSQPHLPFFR
Put plainly: Inhibition of MAP2K7 in human SKCO1 cells at 1 uM after 4 hrs using biotin labeled DVKPSNILLDER probe by mass-spectrometric analysis relative to control. In kind it is cell-based.

Assay [5] addresses Mitogen-activated protein kinase kinase kinase 4 (Homo sapiens) (UniProt Q9Y6R4). Put plainly: Inhibition of MAP3K4 in human SKCO1 cells at 1 uM after 4 hrs using biotin labeled DIKGANIFLTSSGLIK probe by mass-spectrometric analysis relative to control. It is filed as cell-based.
Assay [6] deals with Cyclin-dependent kinase 17 (Homo sapiens) (UniProt Q00537). Put plainly: Inhibition of PCTAIRE2 in human SKCO1 cells at 1 uM after 4 hrs using biotin labeled SKLTENLVALKEIR probe by mass-spectrometric analysis relative to control. In kind it is cell-based. In short, it runs like this:
(§1)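 Live SK-CO-1 cells exposed to compound at 1 μM or DMSO for 4 h (KiNativ). Lysates then labeled with lysine-reactive ATP/ADP-biotin probe, and probe-labeled kinase peptides quantified by mass spectrometry. Percent inhibition of probe-dependent recovery calculated relative to DMSO-treated cells.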

In assay [7] the target is Phosphatidylinositol 4-kinase beta (Homo sapiens) (UniProt Q9UBF8). Nature of the assay: Inhibition of PI4KB in human SKCO1 cells at 1 uM after 4 hrs using biotin labeled VPHTQAVVLNSKDK probe by mass-spectrometric analysis relative to control. It is filed as cell-based. In short, it runs like this:
as §1

For assay [8], the target named is Interferon-induced, double-stranded RNA-activated protein kinase (Homo sapiens) (UniProt P19525). Nature of the assay: Inhibition of PKR in human SKCO1 cells at 1 uM after 4 hrs using biotin labeled DLKPSNIFLVDTK probe by mass-spectrometric analysis relative to control. It is filed as cell-based. In short, it runs like this:
as §1

Assay [9] addresses RAF proto-oncogene serine/threonine-protein kinase (Homo sapiens) (UniProt P04049). Put plainly: Inhibition of RAF1 in human SKCO1 cells at 1 uM after 4 hrs using biotin labeled DMKSNNIFLHEGLTVK probe by mass-spectrometric analysis relative to control. It is filed as cell-based. The method, boiled down: as §1
Assay [10] addresses Ribosomal protein S6 kinase alpha-1 (Homo sapiens) (UniProt Q15418). Nature of the assay: Inhibition of RSK1 domain1 in human SKCO1 cells at 1 uM after 4 hrs using biotin labeled LTDFGLSKEAIDHEKK probe by mass-spectrometric analysis relative to control. In kind it is cell-based. The method, boiled down: as §1
In assay [11] the target is Serine/threonine-protein kinase tousled-like 2 (Homo sapiens) (UniProt Q86UE8). Nature of the assay: Inhibition of TLK2 in human SKCO1 cells at 1 uM after 4 hrs using biotin labeled YLNEIKPPIIHYDLKPGNILLVNGTACEIK probe by mass-spectrometric analysis relative to control. It is filed as cell-based. In short, it runs like this: as §1
Chain of Serine/threonine-protein kinase tousled-like 2 (Homo sapiens) (Q86UE8 whole entry, looked up): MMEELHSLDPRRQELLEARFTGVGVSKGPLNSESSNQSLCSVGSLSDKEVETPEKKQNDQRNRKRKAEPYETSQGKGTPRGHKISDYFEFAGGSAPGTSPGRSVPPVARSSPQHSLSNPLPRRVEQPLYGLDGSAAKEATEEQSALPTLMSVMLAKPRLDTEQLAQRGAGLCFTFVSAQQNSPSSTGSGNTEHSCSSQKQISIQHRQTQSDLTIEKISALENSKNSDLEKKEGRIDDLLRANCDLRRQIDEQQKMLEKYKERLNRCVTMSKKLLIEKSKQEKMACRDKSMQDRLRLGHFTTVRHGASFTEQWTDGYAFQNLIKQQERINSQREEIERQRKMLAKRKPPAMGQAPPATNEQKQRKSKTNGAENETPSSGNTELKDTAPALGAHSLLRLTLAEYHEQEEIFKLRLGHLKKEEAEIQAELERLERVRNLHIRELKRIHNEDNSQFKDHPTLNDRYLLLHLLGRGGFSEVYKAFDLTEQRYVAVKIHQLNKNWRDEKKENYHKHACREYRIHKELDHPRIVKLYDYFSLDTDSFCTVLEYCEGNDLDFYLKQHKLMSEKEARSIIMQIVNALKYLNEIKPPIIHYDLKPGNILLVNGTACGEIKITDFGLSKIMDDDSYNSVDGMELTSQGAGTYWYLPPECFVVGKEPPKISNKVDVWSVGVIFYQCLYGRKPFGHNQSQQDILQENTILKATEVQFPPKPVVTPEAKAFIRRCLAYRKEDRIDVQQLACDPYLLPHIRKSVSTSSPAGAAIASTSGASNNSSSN
Assay [12] has as its target Serine/threonine-protein kinase VRK2 (Homo sapiens) (UniProt Q86Y07). Nature of the assay: Inhibition of VRK2 in human SKCO1 cells at 1 uM after 4 hrs using biotin labeled MLDVLEYIHENEYVHGDIKAANLLLYK probe by mass-spectrometric analysis relative to control. It is filed as cell-based. In short, it runs like this: as §1
Assay [13] concerns the target Aurora kinase A (Homo sapiens) (UniProt O14965). Nature of the assay: Inhibition of AurA in human SKCO1 cells at 1 uM after 4 hrs using biotin labeled GKFGNVYLAR probe by mass-spectrometric analysis relative to control. The conditions noted are these: pooled result: one value given for 3 cell lines, strains, targets or settings.
The target is the same in assay [14]. Put plainly: Inhibition of AurA in human SKCO1 cells at 1 uM after 4 hrs using biotin labeled DIKPENLLLGSAGELK probe by mass-spectrometric analysis relative to control.

Each structure is given as a SMILES string.

The inhibition is the drop in the measured response relative to a control, in per cent.

Chain of Serine/threonine-protein kinase VRK2 (Homo sapiens) (Q86Y07 whole entry): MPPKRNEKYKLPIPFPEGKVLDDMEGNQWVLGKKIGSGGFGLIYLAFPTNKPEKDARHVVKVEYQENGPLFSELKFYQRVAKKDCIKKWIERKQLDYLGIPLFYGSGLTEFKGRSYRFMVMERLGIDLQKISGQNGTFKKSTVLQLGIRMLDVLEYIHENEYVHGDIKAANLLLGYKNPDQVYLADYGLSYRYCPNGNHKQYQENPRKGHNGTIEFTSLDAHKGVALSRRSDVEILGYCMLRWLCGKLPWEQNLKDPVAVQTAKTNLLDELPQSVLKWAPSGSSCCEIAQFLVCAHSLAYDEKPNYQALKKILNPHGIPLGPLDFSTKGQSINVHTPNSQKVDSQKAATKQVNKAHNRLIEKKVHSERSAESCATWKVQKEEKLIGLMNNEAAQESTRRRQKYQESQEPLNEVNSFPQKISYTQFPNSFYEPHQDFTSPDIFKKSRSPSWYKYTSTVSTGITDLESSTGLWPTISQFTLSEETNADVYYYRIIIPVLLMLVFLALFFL
Chain of Phosphatidylinositol 4-kinase beta (Homo sapiens) (Q9UBF8 2-816 limits assumed): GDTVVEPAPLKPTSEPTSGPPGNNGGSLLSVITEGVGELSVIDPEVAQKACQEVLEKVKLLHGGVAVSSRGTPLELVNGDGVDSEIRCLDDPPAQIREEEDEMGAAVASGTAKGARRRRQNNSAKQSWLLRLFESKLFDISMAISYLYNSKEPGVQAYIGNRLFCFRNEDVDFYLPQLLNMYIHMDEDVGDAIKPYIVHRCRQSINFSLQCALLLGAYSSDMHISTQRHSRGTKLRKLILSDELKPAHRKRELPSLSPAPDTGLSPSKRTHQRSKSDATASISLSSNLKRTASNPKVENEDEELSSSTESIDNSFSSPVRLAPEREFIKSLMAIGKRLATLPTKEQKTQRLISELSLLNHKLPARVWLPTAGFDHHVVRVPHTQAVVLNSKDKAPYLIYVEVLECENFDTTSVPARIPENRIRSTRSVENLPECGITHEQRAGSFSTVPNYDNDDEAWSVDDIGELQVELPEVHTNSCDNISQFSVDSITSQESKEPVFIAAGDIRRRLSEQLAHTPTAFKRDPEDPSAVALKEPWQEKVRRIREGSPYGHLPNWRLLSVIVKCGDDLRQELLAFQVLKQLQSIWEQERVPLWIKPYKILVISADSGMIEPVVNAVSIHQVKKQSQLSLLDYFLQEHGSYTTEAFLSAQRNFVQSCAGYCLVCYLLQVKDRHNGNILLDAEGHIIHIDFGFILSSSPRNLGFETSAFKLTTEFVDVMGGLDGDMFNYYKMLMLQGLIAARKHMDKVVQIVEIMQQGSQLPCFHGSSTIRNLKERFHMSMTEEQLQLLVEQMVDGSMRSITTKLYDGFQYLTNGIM
Chain of RAF proto-oncogene serine/threonine-protein kinase (Homo sapiens) (P04049 whole entry, the tested form may be a part): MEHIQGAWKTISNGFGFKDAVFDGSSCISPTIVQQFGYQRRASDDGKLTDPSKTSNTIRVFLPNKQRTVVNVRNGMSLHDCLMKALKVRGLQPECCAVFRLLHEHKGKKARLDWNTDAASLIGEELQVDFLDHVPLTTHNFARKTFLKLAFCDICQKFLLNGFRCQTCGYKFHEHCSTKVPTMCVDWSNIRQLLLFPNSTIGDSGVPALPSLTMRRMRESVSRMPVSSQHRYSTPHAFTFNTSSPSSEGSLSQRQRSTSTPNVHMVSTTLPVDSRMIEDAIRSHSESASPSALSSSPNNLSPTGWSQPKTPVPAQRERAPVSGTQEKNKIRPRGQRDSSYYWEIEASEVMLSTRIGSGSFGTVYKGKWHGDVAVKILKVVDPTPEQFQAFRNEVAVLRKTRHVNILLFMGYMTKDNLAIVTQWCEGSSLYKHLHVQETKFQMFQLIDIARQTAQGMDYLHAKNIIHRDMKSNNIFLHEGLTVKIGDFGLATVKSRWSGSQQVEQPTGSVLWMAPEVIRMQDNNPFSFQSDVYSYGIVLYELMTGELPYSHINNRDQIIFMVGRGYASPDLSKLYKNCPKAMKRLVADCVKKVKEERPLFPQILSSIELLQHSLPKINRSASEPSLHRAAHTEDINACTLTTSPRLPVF
Chain of Ribosomal protein S6 kinase alpha-1 (Homo sapiens) (Q15418 whole entry, the tested form may be a part): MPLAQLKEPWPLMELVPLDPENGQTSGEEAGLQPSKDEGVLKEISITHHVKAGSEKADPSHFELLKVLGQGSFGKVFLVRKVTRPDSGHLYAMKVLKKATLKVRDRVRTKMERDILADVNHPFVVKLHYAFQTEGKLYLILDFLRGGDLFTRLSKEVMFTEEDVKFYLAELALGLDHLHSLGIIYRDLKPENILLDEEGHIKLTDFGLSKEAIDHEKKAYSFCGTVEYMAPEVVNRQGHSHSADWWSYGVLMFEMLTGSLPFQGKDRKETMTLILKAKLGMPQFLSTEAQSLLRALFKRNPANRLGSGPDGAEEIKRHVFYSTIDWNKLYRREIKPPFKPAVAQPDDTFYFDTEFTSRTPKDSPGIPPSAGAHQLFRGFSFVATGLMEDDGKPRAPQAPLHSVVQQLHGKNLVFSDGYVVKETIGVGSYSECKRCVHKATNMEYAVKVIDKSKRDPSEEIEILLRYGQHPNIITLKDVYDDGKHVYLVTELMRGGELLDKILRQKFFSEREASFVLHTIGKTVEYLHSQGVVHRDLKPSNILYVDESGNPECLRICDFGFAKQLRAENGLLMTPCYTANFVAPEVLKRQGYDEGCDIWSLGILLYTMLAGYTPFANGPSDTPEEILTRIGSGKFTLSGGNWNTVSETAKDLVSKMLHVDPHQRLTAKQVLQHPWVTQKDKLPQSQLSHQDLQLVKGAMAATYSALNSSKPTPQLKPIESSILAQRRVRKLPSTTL
Chain of Aurora kinase A (Homo sapiens) (O14965 whole entry, looked up): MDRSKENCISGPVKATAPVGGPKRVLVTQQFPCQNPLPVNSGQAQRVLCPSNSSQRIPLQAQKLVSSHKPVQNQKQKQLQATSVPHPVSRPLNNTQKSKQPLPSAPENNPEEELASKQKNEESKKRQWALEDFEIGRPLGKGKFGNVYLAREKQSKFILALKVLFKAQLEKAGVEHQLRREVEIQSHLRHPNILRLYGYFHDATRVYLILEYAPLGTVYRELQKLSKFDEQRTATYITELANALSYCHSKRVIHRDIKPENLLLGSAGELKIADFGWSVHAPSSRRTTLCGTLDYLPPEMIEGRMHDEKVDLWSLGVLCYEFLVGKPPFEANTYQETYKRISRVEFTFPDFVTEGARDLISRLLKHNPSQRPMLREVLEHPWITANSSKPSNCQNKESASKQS
Chain of Cyclin-dependent kinase 17 (Homo sapiens) (Q00537 whole entry, looked up): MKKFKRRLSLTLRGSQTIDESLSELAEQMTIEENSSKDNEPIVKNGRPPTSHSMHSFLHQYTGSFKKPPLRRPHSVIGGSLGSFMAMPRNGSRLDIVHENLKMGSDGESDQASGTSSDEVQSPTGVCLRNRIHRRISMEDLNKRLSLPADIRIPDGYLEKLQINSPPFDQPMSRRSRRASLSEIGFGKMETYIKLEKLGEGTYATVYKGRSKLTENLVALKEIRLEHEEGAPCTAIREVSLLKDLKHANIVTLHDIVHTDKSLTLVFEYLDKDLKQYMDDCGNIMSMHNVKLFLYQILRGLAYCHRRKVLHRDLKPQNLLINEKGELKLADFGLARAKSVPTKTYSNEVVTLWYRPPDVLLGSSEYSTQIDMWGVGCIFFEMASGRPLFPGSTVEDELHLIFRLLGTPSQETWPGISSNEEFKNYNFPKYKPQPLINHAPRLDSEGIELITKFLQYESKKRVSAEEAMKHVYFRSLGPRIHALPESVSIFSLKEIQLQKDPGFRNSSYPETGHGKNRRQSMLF
Chain of Interferon-induced, double-stranded RNA-activated protein kinase (Homo sapiens) (P19525 whole entry): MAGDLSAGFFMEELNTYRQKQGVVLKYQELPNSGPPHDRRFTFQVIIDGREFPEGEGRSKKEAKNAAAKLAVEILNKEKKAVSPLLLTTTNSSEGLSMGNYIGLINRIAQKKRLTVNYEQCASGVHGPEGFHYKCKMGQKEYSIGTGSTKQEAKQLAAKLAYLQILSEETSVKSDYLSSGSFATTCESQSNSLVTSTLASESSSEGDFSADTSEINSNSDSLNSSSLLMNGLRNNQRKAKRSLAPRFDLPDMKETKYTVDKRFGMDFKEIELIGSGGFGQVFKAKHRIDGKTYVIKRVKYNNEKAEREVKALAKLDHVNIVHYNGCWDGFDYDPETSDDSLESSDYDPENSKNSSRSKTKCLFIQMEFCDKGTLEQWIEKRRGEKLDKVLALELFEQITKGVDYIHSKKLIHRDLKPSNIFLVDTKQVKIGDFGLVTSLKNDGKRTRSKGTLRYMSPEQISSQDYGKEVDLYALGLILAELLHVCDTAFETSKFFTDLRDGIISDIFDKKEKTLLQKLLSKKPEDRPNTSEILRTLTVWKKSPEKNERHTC

In the case of `C=CC(=O)Nc1ccccc1Nc1nc(Nc2ccc(N3CCN(C)CC3)cc2)ncc1Cl`, the inhibition in assay [1] was 14.6%; in assay [2] it was 15.3%; in assay [3], 62.7%; in assay [4], 13.7%; in assay [5], 63.3%; in assay [6] it was 3.7%. The inhibition was 14.7% in assay [7]; 2.6% in assay [8]; 65.6% in assay [9]; 56.2% in [10]; -2.7% in [11]; 10.3% in [12]. The figures for the inhibition in assay [13] and in assay [14] were 95.1% and 89.1%, respectively.

Consider `COc1cc(O)c2c(c1)/C=C/C[C@H](O)[C@H](O)C(=O)/C=C\C[C@H](C)OC2=O`, for which the inhibition is -6.1% in assay [1]; -3% in [2]; 85.3% in assay [3]; 18.6% in assay [4]; 17.8% in assay [5]; 21.2% in [6]. Moreover, the inhibition was 21.8% in assay [7]; -6.6% in [8]; 66.4% in assay [9]; 54.5% in [10]; -1.8% in assay [11]; 20.4% in assay [12]. Besides, the inhibition was 55.7% in [13] and 56.3% in [14].

Consider `C=CC(=O)Nc1ccccc1Oc1nc(Nc2cnn(CCOC)c2)ncc1Cl`, for which the inhibition is 1.2% in assay [1]; -9% in assay [2]; 13.9% in [3]; 12.3% in [4]; 12.9% in [5]; 21.9% in assay [6]. The inhibition in assay [7] is 27.2%; in assay [8] it was 2.5%; in assay [9] it was 6.3%; in assay [10], 33.5%; in assay [11], 3.8%; in assay [12] it was 3.6%. In addition, the inhibition in [13] is 57.9%; in [14] it was 48.4%.
